{"source": "paper PMC8359148", "about": "(ACS Omega, 2021)", "key": {"solubility": {"experiment": "solubility", "type": "physicochemical", "method_in_brief": "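DMSO solubility is tested up to 100 mM, the highest concentration tested. For aqueous solubility, PBS is slowly titrated into 10 mM DMSO stock to give 100 μM, the highest concentration tested. Clarity is checked visually against a PBS standard at room temperature over 24 h.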"}, "[1]": {"system": "HepG2 (liver hepatocellular carcinoma) cells", "experiment": "HepG2", "type": "cell-based, human", "method_in_brief": "(§1)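 Dose–response EC50 values, each from three or more independent experiments. Dd2 and 3D7 runs use chloroquine as comparator. The selectivity index is calculated as HepG2 EC50 divided by Dd2 EC50.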"}, "chemical stability": {"experiment": "chemical stability", "type": "physicochemical"}, "[2]": {"system": "chloroquine-resistant P. falciparum Dd2 parasites", "experiment": "SYBR Green I dose–response assay against Dd2 parasites", "type": "cell-based", "settings": "Plasmodium falciparum, DD2, read-out: EC50 Dd2, chloroquine-resistant P. falciparum Dd2, three or more independent experiments", "method_in_brief": "as §1"}, "[3]": {"system": "P. falciparum Dd2 cultures", "experiment": "kinetic kill experiments", "type": "cell-based, Plasmodium falciparum", "method_in_brief": "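Asynchronous Dd2 cultures are exposed to test compound for 6, 12, 24 or 48 h at 0.15% DMSO, then washed three times in RPMI and resuspended in culture medium. Parasite growth is monitored daily for 96 h. DHA (50 nM) and atovaquone (6.6 nM) serve as controls.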"}, "[4]": {"system": "wild-type P. falciparum 3D7 cells", "experiment": "dose–response assay against 3D7 cells", "type": "cell-based", "settings": "Plasmodium falciparum, 3D7, read-out: EC50 3D7", "method_in_brief": "as §1"}, "[5]": {"system": "tightly synchronized P. falciparum Dd2 cells", "experiment": "developmental stage-specific action", "type": "cell-based, Plasmodium falciparum", "method_in_brief": "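Tightly synchronized Dd2 cultures are treated with 1.25 μM test compound at 6, 18, 30 or 42 HPI, with 0.1% DMSO-treated infected RBCs as negative control and DHA and atovaquone as positive controls. Every 12 h, Giemsa-stained smears are read. Flow cytometry samples are fixed in 4% paraformaldehyde/0.0075% glutaraldehyde, permeabilized with 0.25% Triton X-100, RNase-treated (50 μg/mL) and YOYO-1 stained; parasitemia is taken by flow cytometry.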"}}, "note": "Entries after “also recorded” stand apart in the source; their conditions may differ.", "data": [{"smiles": "CC[C@@]12C=C(C(=O)OC)n3c(c(c4ccccc43)CCN(C(=O)c3ccccn3)CCC1)[C@@H]2c1ccc(O)cc1", "note": "[Compound 30, methyl (11S,19S)-11-ethyl-19-(4-hydroxyphenyl)-15-(pyridine-2-carbonyl)-8,15-diazatetracyclo[9.6.2.0^2,7.0^8,18]nonadeca-1(18),2(7),3,5,9-pentaene-9-carboxylate]", "values": [{"measurement": "solubility at 24 h", "setting": "solubility; PBS buffer, aqueous buffer, kinetic from dmso stock", "result": "≥ 0.1", "unit": "mM"}, {"measurement": "solubility", "setting": "solubility; biological grade DMSO, organic solvent or mixture", "result": "≥ 100", "unit": "mM"}, {"measurement": "selectivity index (SI)", "setting": "[1]; HepG2 EC50/EC50 Dd2 cells", "result": ">100"}, {"measurement": "EC50", "setting": "[1]; Homo sapiens, HepG2, read-out: EC50 HepG2", "result": "> 25000", "unit": "nM"}, {"measurement": "chemical stability in acidified PBS", "setting": "chemical stability; 100 μM, PBS pH 2.0 (1.95), 24 h room temperature then 24 h 37 °C, TLC and NMR", "result": "no compound breakdown; also recorded: no degradation"}, {"measurement": "chemical stability in PBS pH 7.4", "setting": "chemical stability; 100 μM, PBS pH 7.4, 24 h room temperature then 24 h 37 °C, TLC and NMR", "result": "no compound breakdown; also recorded: no degradation"}, {"measurement": "chemical stability during NMR experiments", "setting": "chemical stability; 100 °C for multiple hours", "result": "without showing compound breakdown"}, {"measurement": "EC50", "setting": "[2]", "result": "250 ± 4", "unit": "nM"}, {"measurement": "effect after 24 h treatment", "setting": "[3]; 5× EC50, 24 h treatment, based on the 96 h time point", "result": "reduces parasitemia"}, {"measurement": "effect after 48 h treatment", "setting": "[3]; 5× EC50, 48 h treatment", "result": "more dramatic parasitocidal effect"}, {"measurement": "kill rate", "setting": "[3]; Dd2 cultures, 5 × EC50, treatment time required to kill", "result": ">24", "unit": "h"}, {"measurement": "EC50", "setting": "[4]", "result": "1190 ± 250", "unit": "nM"}, {"measurement": "parasitemia (flow cytometry)", "setting": "[5]; Dd2 cells treated at 6, 18 and 30 HPI, 5 x EC50", "result": "remarkable decrease in parasitemia"}, {"measurement": "effect on maturation when treated at 42 HPI", "setting": "[5]; Dd2 cells treated at 42 HPI, 5 x EC50", "result": "did not inhibit maturation"}, {"measurement": "stage-specific activity", "setting": "[5]; synchronized Dd2, 5 x EC50 (1.25 μM), treated at 6, 18, 30 and 42 HPI", "result": "prevents exit on the parasite from the schizont stage; also recorded: arrested at the late schizont stage; also recorded: do not advance beyond the late schizont stage; also recorded: act specifically on the trophozoite/schizont stage"}]}]}
